# Source: PubChem (The Scripps Research Institute Molecular Screening Center)
# Most compounds without a hit are left out; they make up all but 2.4% or so of the library.
# IMP-1 inh-1: blocks Pseudomonas aeruginosa IMP-1 metallo-beta-lactamase. inhibition, % at 5.6 µM. purified IMP-1, nitrocefin hydrolysis, epi-absorbance fluorescence. actives 0.45% (n = 290,000);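 active means inhibition above the mean plus 3 SD of all compounds in the same screening run, cut at about 4.5% in these data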;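 further: 0% = IMP-1 with DMSO and 100% = DMSO wells lacking enzyme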
#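 System: Purified recombinant IMP-1 metallo-beta-lactamase enzyme | Measured by: Fluorescence quenching readout, ex 480/em 530 nm | Replication: Singlicate | Incubation: 15 min preincubation plus 25 min reaction at 25 °C | Evaluation: Percent inhibition from optical density relative to buffer-blank wells | Benchmarks: DMSO with and without IMP-1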
# VIM-2 inh: inhibitors of Pseudomonas aeruginosa VIM-2 metallo-beta-lactamase; inhibition, % at 5.6 µM; purified VIM-2, nitrocefin hydrolysis, epi-absorbance fluorescence; actives 0.89% (n = 290,000);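 active means inhibition above the mean of all tested compounds plus 3 SD, cutoff set per screening run, cut at about 7.5% in these data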;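 further: red hydrolysis product quenches plate fluorescence so inhibitors raise well fluorescence; 0% = enzyme with DMSO and 100% = DMSO without enzyme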
# M18AAP inhibitor: PfM18AAP enzyme inhibition; recombinant PfM18AAP, H-Glu-NHMec fluorogenic cleavage; inhibition, % at 7.35 µM; actives 1.2% (n = 290,000);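 active means inhibition above the campaign mean inhibition over all tested compounds plus 3 SD, cut at about 28% in these data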;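 further: 0% = plate median of test compound wells and 100% = 2 mM ZnCl2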
# HGIII-sPLA2 inh: Inhibits HGIII-sPLA2 liposome hydrolysis, primary screen; actives 0.56% (n = 370,000); QFRET BODIPY PC-A2 liposome hydrolysis, fluorescence; AID 743126; Q9NZ20; inhibition, % at 12.2 µM;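 active means inhibition above mean plus 3 SD of compounds lying within the high and low control bounds, cut at about 19% in these data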;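 further: 0% = median of test compound wells and 100% = no enzyme DMSO wells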
# Target sequence (Q9NZ20 whole entry, looked up): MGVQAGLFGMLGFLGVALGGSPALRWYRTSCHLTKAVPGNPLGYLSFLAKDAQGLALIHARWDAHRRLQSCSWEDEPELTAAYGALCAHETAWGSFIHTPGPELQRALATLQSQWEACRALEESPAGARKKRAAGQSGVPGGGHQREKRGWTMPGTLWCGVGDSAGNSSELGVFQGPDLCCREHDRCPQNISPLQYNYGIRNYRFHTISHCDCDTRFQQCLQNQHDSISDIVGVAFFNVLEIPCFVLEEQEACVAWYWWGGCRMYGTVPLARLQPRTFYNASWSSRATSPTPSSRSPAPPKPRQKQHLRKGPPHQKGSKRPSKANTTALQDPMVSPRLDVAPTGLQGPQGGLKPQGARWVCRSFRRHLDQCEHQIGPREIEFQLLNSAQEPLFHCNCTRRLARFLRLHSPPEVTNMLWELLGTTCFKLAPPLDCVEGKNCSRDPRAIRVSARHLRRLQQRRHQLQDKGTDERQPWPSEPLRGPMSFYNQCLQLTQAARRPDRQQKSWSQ
# IMP-1 inh-2: blocks IMP-1 metallo-beta-lactamase in VIM-2 selectivity screen; shares compounds with VIM-2 inh; purified IMP-1, nitrocefin hydrolysis, epi-absorbance fluorescence; inhibition, % at 5.6 µM; 1,300 tested, under 10 active; call rule not given here;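 further: 0% = enzyme with vehicle and 100% = vehicle without enzyme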
# VIM-2 FRET inh: counter-screen for VIM-2 inhibitors: epi-absorbance artifacts via FRET. shares compounds with VIM-2 inh. purified VIM-2, CCF2 FRET substrate hydrolysis. inhibition, % at 5.6 µM. actives 23% (n = 1,300);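 active means inhibition above the mean of all tested compounds plus 3 SD, cut at about 19% in these data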;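 further: 0% = VIM-2 plus DMSO and 100% = no enzyme wells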
# TEM-1 inh: selectivity counter-screen for VIM-2 inhibitors: E. coli TEM-1 inhibitors | inhibition, % at 5.6 µM | Purified TEM-1, nitrocefin hydrolysis, epi-absorbance fluorescence | shares compounds with VIM-2 inh | actives 3% (n = 1,300) | AID 1866;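 active means inhibition above that campaign's mean inhibition plus 3 SD, cut at about 0.46% in these data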;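 further: 0% = TEM-1 with DMSO and 100% = TEM-1 with 100 µM potassium clavulanate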
# Target sequence (P62593 whole entry, looked up): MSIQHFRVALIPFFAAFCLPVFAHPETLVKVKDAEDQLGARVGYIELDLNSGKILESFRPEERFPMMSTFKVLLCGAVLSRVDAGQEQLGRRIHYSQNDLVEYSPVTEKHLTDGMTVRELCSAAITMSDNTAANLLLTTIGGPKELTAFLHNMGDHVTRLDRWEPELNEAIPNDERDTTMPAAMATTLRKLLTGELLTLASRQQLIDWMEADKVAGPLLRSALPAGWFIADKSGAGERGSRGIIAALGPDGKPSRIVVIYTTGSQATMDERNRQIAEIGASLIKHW
# VIM-2 inh conf: confirmation of P. aeruginosa VIM-2 metallo-beta-lactamase inhibitors; actives 96% (n = 1,300); inhibition, % at 5.6 µM; shares compounds with VIM-2 inh; purified VIM-2, nitrocefin hydrolysis, epi-absorbance;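 active means inhibition of the VIM-2 beta-lactamase enzyme above about 11% from the earlier first-round screen, limit read from the data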;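 further: 0% = VIM-2 with DMSO and 100% = buffer wells without enzyme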
# * marks the source's active call; other numbers are inactive results; x = no result given.
SMILES,IMP-1 inh-1,VIM-2 inh,M18AAP inhibitor,HGIII-sPLA2 inh,IMP-1 inh-2,VIM-2 FRET inh,TEM-1 inh,VIM-2 inh conf
O=C(NC1CCCCC1)C(c1cc2ccccc2o1)N1CCOCC1 (stereo not given),x,x,x,-2.0,x,x,x,x
Nn1c(SCC(=O)Nc2cccc3ccccc23)nnc1-c1cc(-c2ccc(Cl)cc2)n[nH]1,x,x,x,-3.5,x,x,x,x
CCN(CC)C(=O)CSc1nc2ccc(NC(=O)CSc3nccn3C)cc2s1,-3.0,20.9*,6.2,-7.2,-2.6,51.7*,-6.6,36.2*
Clc1ccccc1-c1ccc(/C=N/n2cnnc2)o1,-3.6,21.0*,3.9,-0.1,-3.2,-1.3,-5.9,42.4*
OC(CON=C1c2ccccc2-c2ccccc21)CN1CCNCC1 (stereo not given),-0.6,30.1*,2.6,4.9,-3.2,-3.5,-6.5,45.2*
Cc1cc(OCC(=O)NCc2ccccn2)c2c(C)c(Cc3ccccc3)c(=O)oc2c1,-1.4,-1.5,-0.3,-2.8,x,x,x,x
Cc1ccccc1NC(=O)CCCNC(=O)c1ccc(Cl)cc1,0.3,1.6,-2.4,6.1,x,x,x,x
c1ccc2c(c1)oc1c(N3CCOCC3)ncnc12,-2.8,0.6,2.9,-1.1,x,x,x,x
O=C(NCC1COc2ccccc2O1)c1ccc(NC(=O)c2c(Cl)cccc2Cl)cc1 (stereo not given),x,x,x,-9.5,x,x,x,x
Cc1cc(C)c(C(=O)c2ccccc2)c(C)c1,x,x,x,12.4,x,x,x,x
CCN(CC)CCN(C(=O)c1ccc(C(=O)c2ccccc2)cc1)c1nc2cc3c(cc2s1)OCO3,-4.2,-1.5,3.4,4.7,x,x,x,x
COc1ccc(Cc2nc3ccc(C(=O)NCc4ncc(C)[nH]4)cc3o2)cc1OC,-2.1,38.0*,-11.1,3.2,-3.4,-12.2,-5.7,50.2*
Cc1cc(C)n(-c2ccc([N+](=O)[O-])cc2-c2nn[nH]n2)n1,-1.7,25.6*,-0.3,0.2,-3.3,53.4*,-4.7,32.6*
O=C(O)C1Sc2[nH]c(=O)sc2C2c3cc(Cl)ccc3OC(=O)C12 (stereo not given),-1.8,14.2*,5.4,2.6,-1.4,41.0*,-7.6,28.8*
COc1ccc(C(=O)Nc2ccc(N3CCN(C)CC3)cc2)cc1,-6.2,15.5*,-6.6,4.2,-2.0,1.6,-1.6,25.7*
CC/C(=N\NC(=O)c1cccnc1)c1ccc2c(c1)OCCO2,-4.0,45.7*,2.2,3.5,-3.9,-2.5,-4.8,1.2
Cc1ccccc1C(=O)N(C)[C@H]1C[C@H]2c3[nH]c4c(-c5ccc6c(c5)OCO6)cccc4c3CCN2C[C@H]1[C@H](C)O,x,x,x,-7.5,x,x,x,x
CN(C)c1ccc(/C=C2\C(=N)N3N=C(CC(=O)N4CCCCC4)SC3=NC2=O)cc1,1.2,13.4*,2.6,-10.1,-1.3,29.2*,-5.3,18.0*
CCC[C@H]1[C@@H](NC(=O)c2cccnc2)CC[C@@]23CCCN2C(=O)CCC[C@@H]13,x,x,x,7.1,x,x,x,x
Nc1ccc(N2CCN(CCCCN3C(=O)C4CCCN4C3=O)CC2)cc1 (stereo not given),-2.5,24.5*,13.3,-4.1,-9.9,-6.3,-6.4,10.6*
Cn1cccc1C(=O)N1CCN(S(=O)(=O)c2cccs2)CC1,x,x,x,6.4,x,x,x,x
CSc1sc(C(=O)NC(=O)NCc2ccncc2)c(C)c1-c1ccon1,-2.5,32.4*,12.8,-2.0,-3.1,-6.7,-5.6,41.6*
O=C(COc1ccccc1Cl)Nc1ccc(N2CCCC2)cc1,-1.6,-1.4,19.4,9.4,x,x,x,x
Cc1c(Cl)cccc1-c1ccc(/C=N/n2cnnc2)o1,-0.3,32.3*,22.7,-0.3,-3.7,-4.9,-6.9,53.1*
Clc1ccc(C=NN2CCCCCC2)cc1Cl,x,x,x,-3.4,x,x,x,x
SMILES,IMP-1 inh-1,VIM-2 inh,M18AAP inhibitor,HGIII-sPLA2 inh,IMP-1 inh-2,VIM-2 FRET inh,TEM-1 inh,VIM-2 inh conf
CCOc1ccccc1NC(=O)c1ccc([N+](=O)[O-])cc1,-3.5,-5.2,6.0,x,x,x,x,x
COc1ccccc1-c1cn(-c2ccccc2)c(=S)[nH]1,0.0,-4.6,12.8,15.4,x,x,x,x
S=c1[nH]nc(-c2cc(-c3ccccc3)n[nH]2)n1/N=C/c1cccc2ccccc12,x,x,x,8.7,x,x,x,x
Cc1cccc(-c2n[nH]c(=S)n2-c2ccccc2)c1[N+](=O)[O-],-1.6,34.0*,19.4,13.2,-2.4,61.7*,-6.8,44.4*
CC(=NCCCn1ccnc1)c1c(C)[nH]n(-c2ccc([N+](=O)[O-])cc2)c1=O,-2.5,12.5*,-2.1,-3.1,-1.8,-15.8,-3.0,34.1*
COCCNC(=S)Nc1ccc([N+](=O)[O-])cc1C,-2.5,-0.2,6.0,-1.3,x,x,x,x
COC(=O)[C@H]1C[C@@]2(N3CCCCC3)c3ccccc3N[C@H]2N1S(=O)(=O)c1ccc(C)cc1,x,x,x,11.7,x,x,x,x
NC(=O)C1(N2CCCCC2)CCN(C(=S)Nc2ccccc2)CC1,-3.3,-1.1,2.6,2.2,x,x,x,x
COc1ccc(/C(O)=C2\C(=O)C(=O)N(Cc3ccco3)C2c2cc(OC)ccc2OC)cc1 (stereo not given),-2.8,12.3*,4.5,-4.3,-4.0,35.0*,-6.3,25.9*
Clc1ccc(C2=C3CCCCn4c(-c5ccccc5)c[n+](c43)C2)cc1,-3.8,17.6*,7.4,1.9,-4.6,-2.5,-7.7,4.9
C#CCN1CC(N(C)CCOC(=O)c2cc3ccccc3[nH]2)CS1(=O)=O (stereo not given),x,x,x,-0.8,x,x,x,x
COC(=O)C1CN(Cc2ccccc2)CCS(=O)(=O)N1Cc1ccc(C)cc1 (stereo not given),x,x,x,-3.4,x,x,x,x
S=c1[nH]nc(-c2ccco2)n1Cc1ccccc1,0.5,26.4*,16.4,16.7,-3.2,58.5*,-7.8,40.4*
Cc1ccc(S(=O)(=O)N(C)[C@H]2C[C@H]3c4cc(-c5ccccc5C)ccc4CCN3C[C@H]2[C@H](C)O)cc1,x,x,x,4.6,x,x,x,x
CC(=O)Nc1ccc(Nc2nc(C)nc3c2oc2ccccc23)cc1,0.2,18.1*,6.3,5.4,-3.6,1.0,-7.1,28.6*
O=C(O)c1ccc(Nc2nc(-c3cccnc3)cs2)cc1,-3.3,-0.8,-1.0,2.2,x,x,x,x
Cc1cc(OCC(=O)Nc2cccnc2)c2c(C)c(C)c(=O)oc2c1,0.3,60.8*,-3.5,0.5,-1.6,-4.0,-5.5,67.8*
Cc1[nH]n(-c2ccccc2)c(=O)c1/C=N/NC(=O)c1ccccc1F,-3.0,-2.2,2.3,-3.2,x,x,x,x
CC1CCCCC1N(C(=O)c1cc(C2CC2)on1)C1CCCCCC1 (stereo not given),x,x,x,3.8,x,x,x,x
